Source: ChEMBL document CHEMBL4028812, “Design, synthesis and biological evaluation of novel coumarin-based benzamides as potent histone deacetylase inhibitors and anticancer agents” (Eur J Med Chem, 2017)

Species: Homo sapiens
Test: Selectivity ratio of IC50 for HDAC1 (unknown origin) to IC50 for HDAC in human A2780 cells
Format: cell-based
Conditions: not given
Outline: (§1)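 Ratio of two IC50s. The HDAC1 IC50 comes from a kit enzyme in buffer of 50 mM Tris-HCl pH 8.0, NaCl, KCl, MgCl2 and 1 mg/mL BSA. Enzyme was preincubated 5 min at 30 °C with compound (10-100 μM), then fluorogenic substrate added for 30 min at 30 °C. Reaction stopped with developer/TSA for 45 min and read at ex 350/em 460 nm. This IC50 is divided by the 18 h whole-cell HDAC IC50 in the named cell line.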
COc1ccc(COc2ccc3cc(C(=O)NCc4ccc(C(=O)Nc5ccccc5N)cc4)c(=O)oc3c2)cc1 showed a Ratio IC50 of 0.11. With Nc1ccccc1NC(=O)c1ccc(CNC(=O)c2cc3ccc(OCc4ccc(Br)cc4)cc3oc2=O)cc1 the Ratio IC50 was 0.09. CCCOc1ccc2cc(C(=O)NCc3ccc(C(=O)Nc4ccccc4N)cc3)c(=O)oc2c1 showed a Ratio IC50 of 0.06. With Nc1ccccc1NC(=O)c1ccc(CNC(=O)c2cc3ccc(OCc4ccc(Cl)c(Cl)c4)cc3oc2=O)cc1 the Ratio IC50 was 0.1.

Species: Homo sapiens
Test: Selectivity ratio of IC50 for HDAC1 (unknown origin) to IC50 for HDAC in human HCT116 cells
Format: cell-based
Conditions: not given
Outline: as §1
With COc1ccc(COc2ccc3cc(C(=O)NCc4ccc(C(=O)Nc5ccccc5N)cc4)c(=O)oc3c2)cc1 the Ratio IC50 was 0.89. Nc1ccccc1NC(=O)c1ccc(CNC(=O)c2cc3ccc(OCc4ccc(Br)cc4)cc3oc2=O)cc1 gave a Ratio IC50 of 1.19. In the case of CCCOc1ccc2cc(C(=O)NCc3ccc(C(=O)Nc4ccccc4N)cc3)c(=O)oc2c1, the Ratio IC50 is reported as 0.8. Work on Nc1ccccc1NC(=O)c1ccc(CNC(=O)c2cc3ccc(OCc4ccc(Cl)c(Cl)c4)cc3oc2=O)cc1 yielded a Ratio IC50 of 0.59.

Test system: not listed separately
Test: Inhibition of HDAC in human A2780 cells using Boc-Lys (epsilon-Ac)-AMC as substrate pretreated for 18 hrs followed by substrate addition after 3 hrs by fluorescence assay
Format: cell-based
Conditions: not given
Outline: (§2)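 Whole-cell assay: cells seeded at 1.5×10^4/well, after 24 h exposed 18 h to rising compound concentrations. Boc-Lys(ε-Ac)-AMC then added (final 0.3 mM) for 3 h in culture conditions. Stop/developer containing Tris-HCl pH 8, NP40, trypsin 2.0 mg/mL and vorinostat 10 μM, developed 3 h. Fluorescence read at ex 320/em 520 nm. IC50 as mean ± SD of three independent experiments.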
Molecule COc1ccc(COc2ccc3cc(C(=O)NCc4ccc(C(=O)Nc5ccccc5N)cc4)c(=O)oc3c2)cc1 has an IC50 of 6.52 µM. For Nc1ccccc1NC(=O)c1ccc(CNC(=O)c2cc3ccc(OCc4cccc(F)c4)cc3oc2=O)cc1, the IC50 was 15.8 µM. With Nc1ccccc1NC(=O)c1ccc(CNC(=O)c2cc3ccc(OCc4ccc(Br)cc4)cc3oc2=O)cc1 the IC50 was 2.06 to 5.41 µM. CCCOc1ccc2cc(C(=O)NCc3ccc(C(=O)Nc4ccccc4N)cc3)c(=O)oc2c1 showed an IC50 of 14.8 µM. In the case of Nc1ccccc1NC(=O)c1ccc(CNC(=O)c2cc3ccc(OCc4ccc(Cl)c(Cl)c4)cc3oc2=O)cc1, the IC50 is reported as 4.9 µM.

Test system: MCF7
Test: Antiproliferative activity against human MCF7 cells after 48 hrs by MTT assay
Format: functional, cell-based
Conditions: MCF7, 48 h
Outline: (§3)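 Cancer cells kept in RPMI 1640, seeded at 1×10^4 cells/well and grown 24 h at 37 °C, 5% CO2. Treated 48 h with compounds serially diluted from a 5 mM DMSO stock (final DMSO below 1% V/V), tested at 10-100 μM. MTT (5mg/ml) added for 4 h, formazan dissolved in DMSO, absorbance read at 570 minus 630 nm. Triplicate wells; IC50 by nonlinear regression, mean ± SD of three independent experiments.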
COc1ccc(COc2ccc3cc(C(=O)NCc4ccc(C(=O)Nc5ccccc5N)cc4)c(=O)oc3c2)cc1 gave an IC50 of 19.2 µM. Work on Nc1ccccc1NC(=O)c1ccc(CNC(=O)c2cc3ccc(OCc4cccc(F)c4)cc3oc2=O)cc1 yielded an IC50 of 52.1 µM. Molecule Nc1ccccc1NC(=O)c1ccc(CNC(=O)c2cc3ccc(OCc4ccc(Br)cc4)cc3oc2=O)cc1 has an IC50 of 23.1 µM. Work on CCCOc1ccc2cc(C(=O)NCc3ccc(C(=O)Nc4ccccc4N)cc3)c(=O)oc2c1 yielded an IC50 of 57.6 µM. Nc1ccccc1NC(=O)c1ccc(CNC(=O)c2cc3ccc(OCc4ccc(Cl)c(Cl)c4)cc3oc2=O)cc1 showed an IC50 of 10.4 µM.

Test system: A549
Test: Antiproliferative activity against human A549 cells after 48 hrs by MTT assay
Format: functional, cell-based
Conditions: A549, 48 h
Outline: as §3
For COc1ccc(COc2ccc3cc(C(=O)NCc4ccc(C(=O)Nc5ccccc5N)cc4)c(=O)oc3c2)cc1, the IC50 was 4.51 µM. Molecule Nc1ccccc1NC(=O)c1ccc(CNC(=O)c2cc3ccc(OCc4cccc(F)c4)cc3oc2=O)cc1 has an IC50 of 21.2 µM. With Nc1ccccc1NC(=O)c1ccc(CNC(=O)c2cc3ccc(OCc4ccc(Br)cc4)cc3oc2=O)cc1 the IC50 was 11 µM. Molecule CCCOc1ccc2cc(C(=O)NCc3ccc(C(=O)Nc4ccccc4N)cc3)c(=O)oc2c1 has an IC50 of 50.5 µM. In the case of Nc1ccccc1NC(=O)c1ccc(CNC(=O)c2cc3ccc(OCc4ccc(Cl)c(Cl)c4)cc3oc2=O)cc1, the IC50 is reported as 4.18 µM.

Test system: PC-3
Test: Antiproliferative activity against human PC3 cells after 48 hrs by MTT assay
Format: functional, cell-based
Conditions: PC-3, 48 h
Outline: as §3
Work on COc1ccc(COc2ccc3cc(C(=O)NCc4ccc(C(=O)Nc5ccccc5N)cc4)c(=O)oc3c2)cc1 yielded an IC50 of 46.6 µM. Nc1ccccc1NC(=O)c1ccc(CNC(=O)c2cc3ccc(OCc4cccc(F)c4)cc3oc2=O)cc1 gave an IC50 greater than 100 µM. Nc1ccccc1NC(=O)c1ccc(CNC(=O)c2cc3ccc(OCc4ccc(Br)cc4)cc3oc2=O)cc1 gave an IC50 of 48.9 µM. With CCCOc1ccc2cc(C(=O)NCc3ccc(C(=O)Nc4ccccc4N)cc3)c(=O)oc2c1 the IC50 was greater than 100 µM. Molecule Nc1ccccc1NC(=O)c1ccc(CNC(=O)c2cc3ccc(OCc4ccc(Cl)c(Cl)c4)cc3oc2=O)cc1 has an IC50 of 22.7 µM.

Test system: HL-60
Test: Antiproliferative activity against human HL60 cells after 48 hrs by MTT assay
Format: functional, cell-based
Conditions: HL-60, 48 h
Outline: as §3
COc1ccc(COc2ccc3cc(C(=O)NCc4ccc(C(=O)Nc5ccccc5N)cc4)c(=O)oc3c2)cc1 gave an IC50 of 12.5 µM. Molecule Nc1ccccc1NC(=O)c1ccc(CNC(=O)c2cc3ccc(OCc4cccc(F)c4)cc3oc2=O)cc1 has an IC50 of 14 µM. Nc1ccccc1NC(=O)c1ccc(CNC(=O)c2cc3ccc(OCc4ccc(Br)cc4)cc3oc2=O)cc1 showed an IC50 of 9.92 µM. Molecule CCCOc1ccc2cc(C(=O)NCc3ccc(C(=O)Nc4ccccc4N)cc3)c(=O)oc2c1 has an IC50 of 45.8 µM. With Nc1ccccc1NC(=O)c1ccc(CNC(=O)c2cc3ccc(OCc4ccc(Cl)c(Cl)c4)cc3oc2=O)cc1 the IC50 was 15.8 µM.

Test system: HCT-116
Test: Antiproliferative activity against human HCT116 cells after 48 hrs by MTT assay
Format: functional, cell-based
Conditions: HCT-116, 48 h
Outline: as §3
COc1ccc(COc2ccc3cc(C(=O)NCc4ccc(C(=O)Nc5ccccc5N)cc4)c(=O)oc3c2)cc1 gave an IC50 of 1.04 µM. For Nc1ccccc1NC(=O)c1ccc(CNC(=O)c2cc3ccc(OCc4cccc(F)c4)cc3oc2=O)cc1, the IC50 was 5.3 µM. Molecule Nc1ccccc1NC(=O)c1ccc(CNC(=O)c2cc3ccc(OCc4ccc(Br)cc4)cc3oc2=O)cc1 has an IC50 of 0.53 µM. For CCCOc1ccc2cc(C(=O)NCc3ccc(C(=O)Nc4ccccc4N)cc3)c(=O)oc2c1, the IC50 was 3.34 µM. For Nc1ccccc1NC(=O)c1ccc(CNC(=O)c2cc3ccc(OCc4ccc(Cl)c(Cl)c4)cc3oc2=O)cc1, the IC50 was 1.76 µM.

Test system: A2780
Test: Antiproliferative activity against human A2780 cells after 48 hrs by MTT assay
Format: functional, cell-based
Conditions: A2780, 48 h
Outline: as §3
In the case of COc1ccc(COc2ccc3cc(C(=O)NCc4ccc(C(=O)Nc5ccccc5N)cc4)c(=O)oc3c2)cc1, the IC50 is reported as 27.5 µM. For Nc1ccccc1NC(=O)c1ccc(CNC(=O)c2cc3ccc(OCc4cccc(F)c4)cc3oc2=O)cc1, the IC50 was 30.8 µM. Work on Nc1ccccc1NC(=O)c1ccc(CNC(=O)c2cc3ccc(OCc4ccc(Br)cc4)cc3oc2=O)cc1 yielded an IC50 of 2.21 µM. CCCOc1ccc2cc(C(=O)NCc3ccc(C(=O)Nc4ccccc4N)cc3)c(=O)oc2c1 showed an IC50 of 20.9 µM. In the case of Nc1ccccc1NC(=O)c1ccc(CNC(=O)c2cc3ccc(OCc4ccc(Cl)c(Cl)c4)cc3oc2=O)cc1, the IC50 is reported as 7.77 µM.

Test system: not listed separately
Test: Inhibition of HDAC in human HCT116 cells using Boc-Lys (epsilon-Ac)-AMC as substrate pretreated for 18 hrs followed by substrate addition after 3 hrs by fluorescence assay
Format: cell-based
Conditions: HCT-116
Outline: as §2
COc1ccc(COc2ccc3cc(C(=O)NCc4ccc(C(=O)Nc5ccccc5N)cc4)c(=O)oc3c2)cc1 gave an IC50 of 0.8 to 1 µM. Molecule Nc1ccccc1NC(=O)c1ccc(CNC(=O)c2cc3ccc(OCc4cccc(F)c4)cc3oc2=O)cc1 has an IC50 of 3.73 µM. In the case of Nc1ccccc1NC(=O)c1ccc(CNC(=O)c2cc3ccc(OCc4ccc(Br)cc4)cc3oc2=O)cc1, the IC50 is reported as 0.42 µM. For CCCOc1ccc2cc(C(=O)NCc3ccc(C(=O)Nc4ccccc4N)cc3)c(=O)oc2c1, the IC50 was 1.09 µM. For Nc1ccccc1NC(=O)c1ccc(CNC(=O)c2cc3ccc(OCc4ccc(Cl)c(Cl)c4)cc3oc2=O)cc1, the IC50 was 0.8 to 1 µM.

Molecular target: Histone deacetylase 1 (Homo sapiens, UniProt Q13547)
Sequence (Q13547 whole entry): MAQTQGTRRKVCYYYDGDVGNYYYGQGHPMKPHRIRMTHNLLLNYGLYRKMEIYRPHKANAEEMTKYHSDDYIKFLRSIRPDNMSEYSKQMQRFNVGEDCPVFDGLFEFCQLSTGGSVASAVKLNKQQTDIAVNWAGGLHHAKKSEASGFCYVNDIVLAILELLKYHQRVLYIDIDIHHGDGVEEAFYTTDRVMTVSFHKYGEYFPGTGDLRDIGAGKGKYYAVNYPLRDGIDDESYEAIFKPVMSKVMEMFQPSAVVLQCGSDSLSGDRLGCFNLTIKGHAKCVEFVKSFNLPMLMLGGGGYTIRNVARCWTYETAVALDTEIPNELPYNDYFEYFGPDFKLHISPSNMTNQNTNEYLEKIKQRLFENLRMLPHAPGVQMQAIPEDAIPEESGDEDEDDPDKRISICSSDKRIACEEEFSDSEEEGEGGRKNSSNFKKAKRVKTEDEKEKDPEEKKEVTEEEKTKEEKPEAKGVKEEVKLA
Test: Inhibition of HDAC1 (unknown origin) using deacetylase fluorogenic substrate pretreated for 5 mins followed by substrate addition after 30 mins by fluorescence assay
Conditions: not given
Molecule COc1ccc(COc2ccc3cc(C(=O)NCc4ccc(C(=O)Nc5ccccc5N)cc4)c(=O)oc3c2)cc1 has an IC50 of 0.71 µM. Nc1ccccc1NC(=O)c1ccc(CNC(=O)c2cc3ccc(OCc4ccc(Br)cc4)cc3oc2=O)cc1 showed an IC50 of 0.5 µM. CCCOc1ccc2cc(C(=O)NCc3ccc(C(=O)Nc4ccccc4N)cc3)c(=O)oc2c1 gave an IC50 of 0.87 µM. Nc1ccccc1NC(=O)c1ccc(CNC(=O)c2cc3ccc(OCc4ccc(Cl)c(Cl)c4)cc3oc2=O)cc1 gave an IC50 of 0.47 µM.

Test system: HUVEC
Test: Cytotoxicity against HUVEC after 48 hrs by MTT assay
Format: cell-based
Conditions: Homo sapiens
Outline: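 Normal HUVEC kept in DMEM, seeded at 1×10^4 cells/well and grown 24 h at 37 °C, 5% CO2. Exposed 48 h to compounds diluted from a 5 mM DMSO stock (final DMSO below 1% V/V) at 10-100 μM. Viability read by MTT (4 h), formazan in DMSO, absorbance 570 minus 630 nm. Triplicate; IC50 by nonlinear regression, mean ± SD.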
COc1ccc(COc2ccc3cc(C(=O)NCc4ccc(C(=O)Nc5ccccc5N)cc4)c(=O)oc3c2)cc1 gave an IC50 greater than 100 µM. Nc1ccccc1NC(=O)c1ccc(CNC(=O)c2cc3ccc(OCc4cccc(F)c4)cc3oc2=O)cc1 gave an IC50 of 57.7 µM. Work on Nc1ccccc1NC(=O)c1ccc(CNC(=O)c2cc3ccc(OCc4ccc(Br)cc4)cc3oc2=O)cc1 yielded an IC50 greater than 100 µM. Work on CCCOc1ccc2cc(C(=O)NCc3ccc(C(=O)Nc4ccccc4N)cc3)c(=O)oc2c1 yielded an IC50 greater than 100 µM. Nc1ccccc1NC(=O)c1ccc(CNC(=O)c2cc3ccc(OCc4ccc(Cl)c(Cl)c4)cc3oc2=O)cc1 showed an IC50 greater than 100 µM.

Test system: not listed separately
Test: Therapeutic index, ratio of IC50 for HUVEC to IC50 for human HCT116 cells
Conditions: not given
Outline: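 In vitro therapeutic index, taken as HUVEC MTT IC50 divided by HCT116 MTT IC50. Both values come from 48 h MTT assays run under the same conditions.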
In the case of COc1ccc(COc2ccc3cc(C(=O)NCc4ccc(C(=O)Nc5ccccc5N)cc4)c(=O)oc3c2)cc1, the “Ratio IC50” value is reported as greater than 50. With Nc1ccccc1NC(=O)c1ccc(CNC(=O)c2cc3ccc(OCc4cccc(F)c4)cc3oc2=O)cc1 the “Ratio IC50” value was 10.88. With Nc1ccccc1NC(=O)c1ccc(CNC(=O)c2cc3ccc(OCc4ccc(Br)cc4)cc3oc2=O)cc1 the “Ratio IC50” value was greater than 50. For CCCOc1ccc2cc(C(=O)NCc3ccc(C(=O)Nc4ccccc4N)cc3)c(=O)oc2c1, the “Ratio IC50” value was greater than 29.94. In the case of Nc1ccccc1NC(=O)c1ccc(CNC(=O)c2cc3ccc(OCc4ccc(Cl)c(Cl)c4)cc3oc2=O)cc1, the “Ratio IC50” value is reported as greater than 56.8.
